# Screening data (PubChem)
# Most compounds without a hit are left out; they make up all but 1.4% or so of the library.
# HKDC1 inh: inhibitors of human hexokinase HKDC1; Q2TB90; recombinant HKDC1, G6PDH/diaphorase resazurin coupled fluorescence; inhibition, % at 20 µM; actives 0.16% (n = 340,000);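 active = inhibition above about 35% when tested at 20 µM, limit read from the data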;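 note: plate controls were DMSO wells with enzyme for no effect and DMSO wells lacking enzyme for full effect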
#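 Material – in-house recombinant HK5 (HKDC1) enzyme · Quantity – HKDC1 at 5 µg/mL · Buffer or medium – pH 8.0 Tris buffer with 10 mM MgCl2 · Reagent – glucose with 1 mM ATP · Dosing – single 20 µM dose · Times – reaction time 90 min, room temperature, protected from light · Technique – resorufin fluorescence at 613 nm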
# iPSC survival up: hiPSC single-cell survival enhancement. AID 602274. actives 0.044% (n = 360,000). ATPlite luminescence; 100% = ROCK inhibitor wells, 0% = DMSO. survival enhancement, % at 20 µM; in the data active = survival enhancement above about 18%;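 note: cells exposed to compounds for 16 hours before the ATP read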
# APOBEC3G inh: APOBEC3G (human) deaminase inhibition | recombinant A3G, ssDNA deamination FAM/TAMRA fluorescence | Q9HC16 | inhibition, % at 20 µM | actives 0.28% (n = 330,000) | AID 493012;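 active = inhibition of at least 40% at 20 µM, with no more than 30% in the related APOBEC3A deaminase screen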;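 note: plate controls were DMSO wells with A3G for no effect and wells lacking A3G enzyme for full effect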
# Target sequence (Q9HC16 whole entry, looked up): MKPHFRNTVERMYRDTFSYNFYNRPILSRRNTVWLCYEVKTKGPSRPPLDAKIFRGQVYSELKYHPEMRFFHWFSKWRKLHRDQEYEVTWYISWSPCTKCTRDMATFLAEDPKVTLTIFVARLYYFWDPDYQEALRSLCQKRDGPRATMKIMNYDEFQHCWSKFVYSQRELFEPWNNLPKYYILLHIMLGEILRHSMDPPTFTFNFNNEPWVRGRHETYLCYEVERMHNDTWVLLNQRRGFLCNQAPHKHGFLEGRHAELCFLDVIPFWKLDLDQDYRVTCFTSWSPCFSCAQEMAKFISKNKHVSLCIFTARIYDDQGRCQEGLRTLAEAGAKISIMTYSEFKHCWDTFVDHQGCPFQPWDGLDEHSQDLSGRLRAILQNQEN
# PfG6PD inh: PfG6PD (Plasmodium falciparum) enzyme inhibition; AID 504690; inhibition, % at 20 µM; PfGluPho enzyme, NADPH resazurin-diaphorase fluorescence; actives 0.78% (n = 350,000);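 active = inhibition reaching at least a set limit at 20 µM in the primary screen, cut at about 59% in these data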;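 note: 0% = DMSO wells with substrate and 100% = DMSO wells lacking glucose-6-phosphate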
# APOBEC3A inh: inhibitors of human APOBEC3A DNA deaminase | P31941 | recombinant A3A, FAM/TAMRA ssDNA deamination fluorescence | inhibition, % at 20 µM | actives 0.41% (n = 330,000) | AID 493011;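 active = at least 40% inhibition at 20 µM here, with at most 30% in a related deaminase screen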;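 note: plate controls were A3A with DMSO for no effect and wells lacking A3A enzyme for full effect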
# A3G conf: APOBEC3G (human) deaminase inhibition, confirmed | shares compounds with APOBEC3G inh | recombinant A3G ssDNA deaminase, UDG/FAM-TAMRA fluorescence | inhibition, % at 20 µM | actives 72% (n = 890) | AID 493152;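 active = inhibition reaching a set limit in any replicate at 20 µM, the limit being 80% of the first screen's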
# UDG A3G counter: E. coli UDG inhibition in APOBEC3G counter-screen. inhibition, % at 20 µM. shares compounds with APOBEC3G inh. AID 504715. 710 tested, under 10 active. UDG counterscreen, FAM/TAMRA oligo fluorescence;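 active = compounds giving 40% or more inhibition at 20 µM in any one of the three replicates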;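 note: plate controls were DMSO wells with UDG and oligo for no effect and DMSO wells lacking both for full effect; inhibitors lower the FAM signal released by uracil excision and alkaline cleavage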
# Target sequence (P12295 whole entry, looked up): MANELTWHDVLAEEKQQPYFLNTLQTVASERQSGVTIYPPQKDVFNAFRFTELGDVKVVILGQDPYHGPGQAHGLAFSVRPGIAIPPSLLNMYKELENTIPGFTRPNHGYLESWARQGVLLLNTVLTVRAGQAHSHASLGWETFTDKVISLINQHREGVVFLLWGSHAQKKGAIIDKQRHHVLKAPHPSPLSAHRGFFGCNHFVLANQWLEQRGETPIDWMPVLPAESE
# * marks the source's active call; other numbers are inactive results; x = not tested or not shown.
SMILES,HKDC1 inh,iPSC survival up,APOBEC3G inh,PfG6PD inh,APOBEC3A inh,A3G conf,UDG A3G counter
O=C(O)CCCNc1cc(N2CCN(C(=O)c3ccco3)CC2)c2noc3c2c1C(=O)c1ccccc1-3,22,-1,79,35,53,x,x
CC(=O)/C(=N/Nc1ccccc1C)N1CCOCC1,1,-2,41*,8,0,36*,0
CC(C)(O)C1Cc2cc(/C=C/C(=O)O)c(O)cc2O1 (stereo not drawn),1,-1,82*,25,0,94*,-2
COc1cc(CNc2ccc3[nH]c(=O)[nH]c3c2)ccc1OCc1ccc(F)cc1Cl,4,0,3,15,1,x,x
CC(=O)c1cccc(NC(=O)N2CCC(NC(=O)C3CCCCC3)CC2)c1,-5,0,-5,-3,1,x,x
CCOC(=O)C(=O)N(C)c1c(CC)nc2c(OCc3cccc(Cl)c3)cccn12,x,2,x,x,x,x,x
O=C(Nc1ncccn1)c1cc([N+](=O)[O-])cc([N+](=O)[O-])c1,-2,3,-6,2,0,x,x
CC(O)CC(C(=O)NNc1ccccc1)C(=O)NNc1ccccc1 (stereo not drawn),-3,-1,44*,-11,-2,1,-3
COc1ccc(NC(=O)CSc2ccc3c(c2)OCCO3)cc1S(N)(=O)=O,-8,2,6,3,1,x,x
O=C(Nc1ccccn1)c1ccc(C(=O)Nc2ccccn2)cc1,3,1,-2,-12,-2,x,x
CC(CC(=O)N1CCN(c2ccccc2)CC1)S(=O)(=O)c1ccc2c(c1)NC(=O)CO2 (stereo not drawn),-6,0,-6,-9,-5,x,x
S=c1[nH]ncn1/N=C/c1ccc(Br)cc1,10,0,44*,21,-5,100*,-1
COc1ccc(CN(C)S(=O)(=O)c2nnc(NC(=O)c3ccccc3OC)s2)cc1OC,0,0,-2,10,-2,x,x
CC1CCc2c(sc(NC(=O)c3nc4ncccn4n3)c2C#N)C1 (stereo not drawn),-9,0,54*,47,3,40*,-2
O=C(NC1CC1)C1CCN(c2nc3ccccc3s2)CC1,-1,1,-9,-9,-4,x,x
COc1ccc(N2C(=O)CS(=O)C(c3ccccc3)C2=O)cc1 (stereo not drawn),1,-2,54*,19,-4,90*,-4
C=C(C)Cn1c(-c2cccc([N+](=O)[O-])c2)n[nH]c1=S,-5,3,44*,16,-7,75*,3
CCCCn1c(-c2ccc([N+](=O)[O-])cc2)n[nH]c1=S,-5,-4,48*,30,-17,76*,2
C=CCn1c(-c2cccc(S(=O)(=O)N(CC)CC)c2)n[nH]c1=S,-10,1,47*,27,-3,79*,-1
COc1ccccc1NS(=O)(=O)c1cc(N)ccc1N1CCCCC1,-6,-1,49*,51,5,62*,0
C=CCn1c(-c2cccc([N+](=O)[O-])c2)n[nH]c1=S,-10,2,43*,19,-2,68*,5
COCC1CCN(C(=O)c2ccc3oc(C(C)C)nc3c2)C1 (stereo not drawn),x,-1,x,14,x,x,x
CCOCCCn1c(=NC(=O)c2cccnc2)c(C(=O)OCC)cc2c(=O)n3ccccc3nc21,-6,-2,65*,12,10,58*,0
CCC(CC)C(=O)c1c[nH]c(C(=O)N2CCN(c3ccc(OC)cc3)CC2)c1,2,-1,48*,-5,-6,-2,-5
Cc1[nH]c(=O)[nH]c(=S)c1C(=O)Nc1ccc(Cl)c(Cl)c1,-2,-1,60*,38,-1,74*,-6
SMILES,HKDC1 inh,iPSC survival up,APOBEC3G inh,PfG6PD inh,APOBEC3A inh,A3G conf,UDG A3G counter
Cc1c(Cl)c([N+](=O)[O-])nn1CC(=O)NCC(C)C,-8,1,48*,-14,-1,-7,-1
COc1cc(C2CC(=O)N3CN(c4ccccc4C)CSC3=C2C#N)cc(OC)c1OC (stereo not drawn),x,x,49*,x,0,33*,x
CCc1ccc(N2CC(C(=O)Nc3ccc(S(=O)(=O)N4CCCCC4)cc3)CC2=O)cc1 (stereo not drawn),-3,0,-7,-12,10,x,x
CCNC(=O)C1(C)CCN(C(=O)c2ccc(C(F)(F)F)cc2)C1 (stereo not drawn),x,-1,x,x,x,x,x
CC(Sc1ccc2nnc(-c3ccc(F)cc3)n2n1)C(=O)O (stereo not drawn),-2,0,42*,57,0,52*,-3
CCCC(C)c1nnc(NC(=O)CCS(=O)(=O)c2ccccc2)s1 (stereo not drawn),-16,0,66*,75*,13,56*,-4
Cc1cc(NC(=O)CCCC(=O)NCc2ccccc2)no1,-13,0,44*,3,0,0,x
CCCCCCNC(=O)c1cn(CC)c2cc(N3CCN(C)CC3)c(F)cc2c1=O,2,-1,-3,31,2,x,x
Cc1cccc(-n2ccnc2SCC(=O)Nc2nnc(C)s2)c1,2,1,49*,-12,-2,-5,-4
CCOCCCn1c(=O)c2ccccc2n2c(=S)[nH]nc12,1,0,42*,25,-2,62*,1
NC(=O)CSc1nc2cc(S(=O)(=O)N3CCOCC3)ccc2o1,-6,0,43*,55,3,24*,-2
Cc1ccc(C)c(N(CC(=O)N/N=C/c2ccc(-c3ccc([N+](=O)[O-])cc3)o2)S(=O)(=O)c2ccccc2)c1,6,0,-5,-5,-2,x,x
Cc1cc(C)c(NC(=O)c2ccc3c(c2)NC(=O)C(C)S3)c(C)c1 (stereo not drawn),-5,5,-1,10,2,x,x
C=CCNC(=S)N(CC)c1cccc2ccccc12,-6,0,-7,-4,-5,x,x
CCOC(=O)c1sc(=S)n(C)c1NC(=O)c1ccc(OC)cc1,-10,0,53*,52,0,59*,-6
Fc1ccc(C2=Nn3c(Cc4ccccc4F)nnc3SC2)cc1,-2,11,-6,7,-19,x,x
O=C(NN1C(=O)C2CC=C(Cl)CC2C1=O)c1ccncc1 (stereo not drawn),14,0,40*,-12,29,41*,-4
Cc1ccc(CNc2ccc3c(c2)OCO3)cc1,6,-4,x,40,x,x,x
COc1ccccc1C1=CC(=O)CC(C)(C)C1=O,1,9,-1,-9,2,x,x
CC1CC(C)C[N+](=C2C=C(N3CCCC3)CC(C)(C)C2)C1 (stereo not drawn),-6,-1,x,-8,x,x,x
Oc1c(Cl)c(Cl)c2ncccc2c1Cl,1,-2,x,7,x,x,x
